Molecules are shown by their SMILES.

Assay [1] deals with Mus musculus. Description: Percent decrease in blood glucose level, after peroral administration of 100 mg/kg of compound in mice; Inactive. Conditions: route oral. The format is functional.
The species entered for assay [2] is Mus musculus. Description: Hypoglycemic activity causing more than a 20% blood glucose decrease in fasting mice. It counts as functional. Put shortly:
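Male ICR-CD1 mice, 5 weeks old, 18 h fasted, groups of five. Oral dosing as a suspension in 0.5% (carboxymethyl)cellulose–0.14 M NaCl, 1 mL/kg; vehicle control run in parallel. Carotid blood taken at 1 h; glucose by glucose-oxidase-peroxidase. Student's t test (p < 0.05). Value is the lowest dose giving >20% glucose decrease.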

In the assay with Mus musculus [1], `CC(C)[C@H]1CC[C@@H](C(=O)N[C@H](Cc2ccccc2)C(=O)O)CC1` came in with a Hypoglycemic activity of less than 20%.

In the case of `CC(C)[C@H]1CC[C@H](C(=O)N[C@@H](Cc2ccccc2)C(=O)OCc2ccccc2)CC1`, the “Minimum effective hypoglycemic dose” value in the assay listed under Mus musculus [2] came out at 25 mg/kg.

For `O=C(N[C@H](Cc1ccccc1)C(=O)O)C1CCCCCC1`, the Hypoglycemic activity in the assay with Mus musculus [1] is on record as less than 20%.

In the assay on Mus musculus [1], `CC(C)[C@H]1CC[C@H](C(=O)NCCc2ccccc2)CC1` returned a Hypoglycemic activity of less than 20%.

Regarding `CC[C@H]1CC[C@H](C(=O)N[C@H](Cc2ccccc2)C(=O)O)CC1`, in the assay listed under Mus musculus [2], the “Minimum effective hypoglycemic dose” value was found to be 25 mg/kg.

Turning to `O=C(O)[C@@H](Cc1ccccc1)NC(=O)[C@H]1CC[C@H](c2ccccc2)CC1`, in the assay with Mus musculus [1], the Hypoglycemic activity is given as less than 20%.

For the compound `C[C@H]1CC[C@H](C(=O)N[C@H](Cc2ccccc2)C(=O)O)CC1`, the “Minimum effective hypoglycemic dose” value in the assay filed under Mus musculus [2] turned out to be 25 mg/kg.

In the case of `CC(C)(C)[C@H]1CC[C@H](C(=O)N[C@H](Cc2ccccc2)C(=O)O)CC1`, in the assay listed under Mus musculus [2], the “Minimum effective hypoglycemic dose” value came to 6.3 mg/kg.

In the case of `CCC[C@H]1CC[C@H](C(=O)N[C@H](Cc2ccccc2)C(=O)O)CC1`, the “Minimum effective hypoglycemic dose” value in the assay listed under Mus musculus [2] is 25 mg/kg.

In the case of `CCCCC[C@H]1CC[C@H](C(=O)N[C@H](Cc2ccccc2)C(=O)O)CC1`, the Hypoglycemic activity in the assay on Mus musculus [1] is reported as less than 20%.

Consider `CCCC[C@H]1CC[C@H](C(=O)N[C@H](Cc2ccccc2)C(=O)O)CC1`, for which, in the assay filed under Mus musculus [2], the “Minimum effective hypoglycemic dose” value was found to be 25 mg/kg.

In the case of `C=C(C)[C@@H]1CC=C(C(=O)N[C@H](Cc2ccccc2)C(=O)O)CC1`, the “Minimum effective hypoglycemic dose” value in the assay filed under Mus musculus [2] worked out at 25 mg/kg.

As to `CC(C)[C@H]1CC[C@H](C(=O)N[C@@H](Cc2ccccc2)C(N)=O)CC1`, the Hypoglycemic activity in the assay on Mus musculus [1] is less than 20%.

Consider `O=C(N[C@H](Cc1ccccc1)C(=O)O)C1CCCCC1`, for which the “Minimum effective hypoglycemic dose” value in the assay filed under Mus musculus [2] was 100 mg/kg.

`O=C(N[C@H](Cc1ccccc1)C(=O)O)C1CC2CCC1C2` (stereo partly drawn) displayed a Hypoglycemic activity in the assay with Mus musculus [1] of less than 20%.

`O=C(N[C@H](Cc1ccccc1)C(=O)O)C1CCCC1`: the “Minimum effective hypoglycemic dose” value in the assay listed under Mus musculus [2] stood at 50 mg/kg.

Take `CC(C)c1ccc(C(=O)N[C@H](Cc2ccccc2)C(=O)O)cc1`: the “Minimum effective hypoglycemic dose” value in the assay listed under Mus musculus [2] amounted to 25 mg/kg.

In the case of `COC(=O)[C@H](Cc1ccccc1)NC(=O)[C@H]1CC[C@H](C(C)C)CC1`, the “Minimum effective hypoglycemic dose” value in the assay listed under Mus musculus [2] stood at 3.1 mg/kg.

Regarding `CC(C)N(C(=O)[C@H](Cc1ccccc1)NC(=O)[C@H]1CC[C@H](C(C)C)CC1)C(C)C`, the “Minimum effective hypoglycemic dose” value in the assay listed under Mus musculus [2] came to 100 mg/kg.

With `O=C(N[C@H](Cc1ccccc1)C(=O)O)C1CCc2ccccc2C1` (stereo partly drawn), the Hypoglycemic activity in the assay with Mus musculus [1] is listed as less than 20%.

Regarding `CC(C)[C@H]1CC[C@H](C(=O)N[C@@H](Cc2ccccc2)C(=O)O)CC1` [(S)-NATEGLINIDE], in the assay filed under Mus musculus [2], the “Minimum effective hypoglycemic dose” value was found to be 100 mg/kg.

Consider `CC(C)[C@H]1CC[C@H](C(=O)N[C@H](Cc2ccccc2)C(=O)O)CC1` [NATEGLINIDE], for which, in the assay listed under Mus musculus [2], the “Minimum effective hypoglycemic dose” value amounted to 1.6 mg/kg.

Consider `CCCCNC(=O)NS(=O)(=O)c1ccc(C)cc1` [TOLBUTAMIDE], for which the “Minimum effective hypoglycemic dose” value in the assay filed under Mus musculus [2] was determined as 25 mg/kg.

These data come from ChEMBL document CHEMBL1124511, “N-(cyclohexylcarbonyl)-D-phenylalanines and related compounds. A new class of oral hypoglycemic agents. 2” (1989).
